Test results reported in ChEMBL document CHEMBL1144485, “The synthesis and the in vitro cytotoxicity studies of bisnaphthalimidopropyl polyamine derivatives against colon cancer cells and parasite Leishmania infantum” (Bioorg Med Chem, 2007).

Tests used:
[1] = test system: Caco-2; experiment: Cytotoxicity activity against Caco-2 cells after 24 by MTT assay; type: cell-based; settings: Homo sapiens
Outline: (§1)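 Caco-2 cells in Earle's MEM with 10% FCS, glutamine, non-essential amino acids, penicillin/streptomycin; seeded at 2 × 10^4 cells cm−2, 24 h before drug. Compounds (stock in 20% DMSO, diluted in medium) at 0.01–40 µM for 24 or 48 h, 37 °C. MTT 1 mg/ml in serum-free medium 4 h, DMSO solubilisation, A560. IC50 = 50% absorbance reduction vs control from fitted log line; six replicates, mean ± SD.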

[2] = test system: Caco-2; experiment: Cytotoxicity activity against Caco-2 cells after 48 by MTT assay; type: cell-based; settings: Homo sapiens; outline: as §1
[3] = test system: Leishmania infantum; experiment: Cytotoxicity activity against Leishmania infantum after 72 hrs by MTT assay; type: functional, organism-based
Outline: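 L. infantum promastigotes (clone MHOM/MA671TMA-P263), log phase (2-day culture), grown at 27 °C in RPMI with 10% heat-inactivated FBS, 2 mM glutamine, 20 mM Hepes, penicillin/streptomycin. 10^6/ml exposed to serial drug concentrations (0.30–100 µM) for 3 days, 27 °C. MTT 0.25 mg/ml final, 4 h, 27 °C; SDS/DMF pH 4.8 lysis 1 h at 37 °C, A550. Growth IC50 by linear regression; at least five assays, ± SD.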

| Compound | IC50 [1] [µM] | IC50 [2] [nM] | IC50 [3] [nM] |
| --- | --- | --- | --- |
| O=C1c2cccc3cccc(c23)C(=O)N1CCCNCCCCCCCCCCNCCCN1C(=O)c2cccc3cccc(c23)C1=O [BNIPDADEC] | 0.77 | 360 |  |
| O=C1c2cccc3cccc(c23)C(=O)N1CCCNCCCCNCCCNCCCN1C(=O)c2cccc3cccc(c23)C1=O [BNIPSPD] | 0.47 | 150 | 470 |
| O=C1c2cccc3cccc(c23)C(=O)N1CCCNCCCCCCCCCNCCCN1C(=O)c2cccc3cccc(c23)C1=O [BNIPDANON] | 3.6 | 670 | 780 |
| O=C1c2cccc3cccc(c23)C(=O)N1CCCNCCCNCCCNCCCN1C(=O)c2cccc3cccc(c23)C1=O [BNIPDPTA] | 5.14 | 1540 | 1540 |
| O=C1c2cccc3cccc(c23)C(=O)N1CCCNCCNCCNCCCN1C(=O)c2cccc3cccc(c23)C1=O [BNIPDETA] | 21.7 | 22300 | 740 |
| O=C1c2cccc3cccc(c23)C(=O)N1CCCNCCCCCCCCNCCCN1C(=O)c2cccc3cccc(c23)C1=O [BNIPDAOCT] | 6.2 | 3200 | 780 |
